According to ChEMBL document CHEMBL1157295, “Polyacylated oligosaccharides from medicinal Mexican morning glory species as antibacterials and inhibitors of multidrug resistance in Staphylococcus aureus” (2006):
Converted amounts (≈) assume the structure as drawn.

Key:
Type in all cases: functional
[1] = test system: Staphylococcus aureus; experiment: Antimicrobial activity against epidemic methicillin-resistant Staphylococcus aureus 15 by standard microdilution method
Method in brief: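 Broth microdilution following NCCLS guidelines, at least in duplicate, against EMRSA-15 (mecA) precultured on nutrient agar. Medium was cation-adjusted Mueller-Hinton broth with 20 mg/L Ca2+ and 10 mg/L Mg2+. Inoculum was 5 × 10^5 cfu in 0.9% saline, set against a McFarland standard. Compounds were dissolved in DMSO (final ≤3.125% v/v) and tested at 1–512 µg/mL in 2-fold series. MIC was the lowest concentration with no visible growth.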

[2] = test system: Staphylococcus aureus; experiment: Antimicrobial activity against Staphylococcus aureus ATCC 25923 by standard microdilution method
Method in brief: (§1)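 Broth microdilution per NCCLS guidelines, at least in duplicate, in cation-adjusted Mueller-Hinton broth (20 mg/L Ca2+, 10 mg/L Mg2+). Strains were grown first on nutrient agar. Inoculum of 5 × 10^5 cfu was set in 0.9% saline against a McFarland standard. Compounds were dissolved in DMSO and given as 2-fold serial dilutions, final 1–512 µg/mL, with at most 3.125% v/v DMSO. MIC is the lowest concentration showing no visible growth.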

[3] = test system: Staphylococcus aureus; experiment: Antimicrobial activity against TetK multidrug efflux pump possessing Staphylococcus aureus XU-212 by standard microdilution method; method in brief: as §1
[4] = test system: Mycobacterium tuberculosis; experiment: Antimicrobial activity against Mycobacterium tuberculosis
[5] = test system: Staphylococcus aureus; experiment: Antimicrobial activity against Staphylococcus aureus ATCC 6538

SMILES	MIC [1] [µg/mL]	MIC [2] [µg/mL]	MIC [3] [µg/mL]	MIC [4] [µg/mL]	MIC [5] [µg/mL]
C/C=C(\C)C(=O)O[C@H]1[C@H](O)[C@@H](O)[C@H](O[C@@H]2[C@H]3OC(=O)CCCCCCCCC[C@H](CCCCC)O[C@@H]4O[C@H](C)[C@@H](O)[C@H](O)[C@H]4O[C@@H]4O[C@H](COC(=O)C(C)C)[C@@H](O)[C@H](O)[C@H]4O[C@H](O[C@H]2C)[C@@H]3OC(=O)[C@@H](C)[C@H](C)O)O[C@@H]1C [ORIZABIN XI]	4 (≈ 3.61 µM)	16 (≈ 14.4 µM)	32 (≈ 28.9 µM)	–	–
CCCCC[C@H]1CCCCCCCCCC(=O)O[C@H]2[C@H](O)[C@@H](CO)O[C@@H](O[C@H]3[C@H](O1)O[C@H](C)[C@@H](O)[C@@H]3O)[C@@H]2O[C@@H]1O[C@@H](C)[C@H](OC(=O)[C@@H](C)CC)[C@@H](O[C@@H]2O[C@@H](C)[C@H](O)[C@@H](O)[C@H]2O)[C@H]1OC(=O)[C@@H](C)CC [TRICOLORIN E]	8 (≈ 7.82 µM)	16 (≈ 15.6 µM)	8 (≈ 7.82 µM)	16 (≈ 15.6 µM)	1 (≈ 0.977 µM)
C/C=C(\C)C(=O)O[C@H]1[C@H](O)[C@@H](O)[C@H](O[C@@H]2[C@H]3OC(=O)CCCCCCCCC[C@H](CCCCC)O[C@@H]4O[C@H](C)[C@@H](O)[C@H](O)[C@H]4O[C@@H]4O[C@H](CO)[C@@H](O)[C@H](O)[C@H]4O[C@H](O[C@H]2C)[C@@H]3OC(=O)[C@@H](C)CC)O[C@@H]1C [SCAMMONIN I]	32 (≈ 31.3 µM)	32 (≈ 31.3 µM)	128 (≈ 125 µM)	–	–
C/C=C(\C)C(=O)O[C@H]1[C@H](O)[C@@H](O)[C@H](O[C@@H]2[C@H]3OC(=O)CCCCCCCCC[C@H](CCCCC)O[C@@H]4O[C@H](C)[C@@H](O)[C@H](O)[C@H]4O[C@@H]4O[C@H](COC(=O)[C@@H](C)CC)[C@@H](O)[C@H](O)[C@H]4O[C@H](O[C@H]2C)[C@@H]3OC(=O)[C@@H](C)[C@H](C)O)O[C@@H]1C [ORIZABIN XV]	16 (≈ 14.3 µM)	128 (≈ 114 µM)	512 (≈ 457 µM)	–	–
CCn1cc(C(=O)O)c(=O)c2cc(F)c(N3CCNCC3)cc21 [NORFLOXACIN]	0.5 (≈ 1.57 µM)	2 (≈ 6.26 µM)	16 (≈ 50.1 µM)	–	–
CN(C)[C@@H]1C(O)=C(C(N)=O)C(=O)[C@@]2(O)C(O)=C3C(=O)c4c(O)cccc4[C@@](C)(O)[C@H]3C[C@@H]12 [TETRACYCLINE]	0.15 (≈ 0.338 µM)	0.08 (≈ 0.18 µM)	64 (≈ 144 µM)	–	–
C/C=C(\C)C(=O)O[C@H]1[C@H](O)[C@@H](O)[C@H](O[C@@H]2[C@H]3OC(=O)CCCCCCCCC[C@H](CCCCC)O[C@@H]4O[C@H](C)[C@@H](O)[C@H](O)[C@H]4O[C@@H]4O[C@H](COC(=O)[C@H](C)[C@@H](C)O)[C@@H](O)[C@H](O)[C@H]4O[C@H](O[C@H]2C)[C@@H]3OC(=O)C(C)C)O[C@@H]1C [ORIZABIN XII]	512 (≈ 462 µM)	> 512	> 512	–	–
CCCCC[C@H]1CCCCCCCCCC(=O)O[C@@H]2[C@@H](O[C@@H]3O[C@H](C)[C@@H](OC(=O)[C@@H](C)CC)[C@H](O)[C@H]3O)[C@H](C)O[C@@H](O[C@H]3[C@H](O[C@H]4[C@H](O1)O[C@H](C)[C@@H](O)[C@@H]4O)O[C@H](COC(=O)[C@@H](C)CC)[C@@H](O)[C@@H]3O)[C@@H]2OC(=O)[C@@H](C)[C@H](C)O [ORIZABIN XIX]	256 (≈ 228 µM)	128 (≈ 114 µM)	512 (≈ 456 µM)	–	–
CCCCC[C@H]1CCCCCCCCCC(=O)O[C@H]2[C@H](O[C@H]3[C@H](O[C@H]4[C@H](O1)O[C@H](C)[C@H](O)[C@@H]4O)O[C@H](CO)[C@@H](O)[C@@H]3O)O[C@H](C)[C@@H](O)[C@@H]2O [TRICOLORIN F]	> 512	> 512	> 512	–	–
CCCCC[C@H]1CCCCCCCCCC(=O)O[C@@H]2[C@@H](O[C@@H]3O[C@H](C)[C@@H](OC(=O)[C@@H](C)CC)[C@H](O)[C@H]3O)[C@H](C)O[C@@H](O[C@H]3[C@H](O[C@H]4[C@H](O1)O[C@H](C)[C@@H](O)[C@@H]4O)O[C@H](COC(=O)[C@H](C)[C@@H](C)O)[C@@H](O)[C@@H]3O)[C@@H]2OC(=O)[C@@H](C)CC [ORIZABIN XX]	32 (≈ 28.5 µM)	64 (≈ 57 µM)	> 512	–	–
C/C=C(\C)C(=O)O[C@H]1[C@H](O)[C@@H](O)[C@H](O[C@@H]2[C@H]3OC(=O)CCCCCCCCC[C@H](CCCCC)O[C@@H]4O[C@H](C)[C@@H](O)[C@H](O)[C@H]4O[C@@H]4O[C@H](COC(=O)C(C)C)[C@@H](O)[C@H](O)[C@H]4O[C@H](O[C@H]2C)[C@@H]3OC(=O)[C@H](C)[C@@H](C)O)O[C@@H]1C [ORIZABIN X]	4 (≈ 3.61 µM)	16 (≈ 14.4 µM)	32 (≈ 28.9 µM)	–	–
CCCCC[C@H]1CCCCCCCCCC(=O)O[C@@H]2[C@@H](O[C@@H]3O[C@H](C)[C@@H](O)[C@H](O)[C@H]3O)[C@H](C)O[C@@H](O[C@H]3[C@H](O[C@H]4[C@H](O1)O[C@H](C)[C@@H](O)[C@@H]4O)O[C@H](CO)[C@@H](O)[C@@H]3O)[C@@H]2OC(=O)[C@@H](C)CC [SCAMMONIN II]	128 (≈ 136 µM)	256 (≈ 273 µM)	512 (≈ 545 µM)	–	–
C/C=C(\C)C(=O)O[C@H]1[C@H](O)[C@@H](O)[C@H](O[C@@H]2[C@H]3OC(=O)CCCCCCCCC[C@H](CCCCC)O[C@@H]4O[C@H](C)[C@@H](O)[C@H](O)[C@H]4O[C@@H]4O[C@H](COC(=O)[C@@H](C)[C@H](C)O)[C@@H](O)[C@H](O)[C@H]4O[C@H](O[C@H]2C)[C@@H]3OC(=O)[C@@H](C)CC)O[C@@H]1C [ORIZABIN XVII]	8 (≈ 7.13 µM)	8 (≈ 7.13 µM)	32 (≈ 28.5 µM)	–	–
CCCCC[C@H](CCCCCCCCCC(=O)OC[C@H]1O[C@H]2O[C@H]3[C@H](O[C@@H](CCCCC)CCCCCCCCCC(=O)O[C@H]4[C@H](O[C@@H]2[C@@H](O)[C@@H]1O)O[C@H](C)[C@@H](O)[C@@H]4O)O[C@H](C)[C@H](O)[C@@H]3O)O[C@@H]1O[C@H](C)[C@H](O)[C@H](O)[C@H]1O[C@@H]1O[C@H](CO)[C@@H](O)[C@H](O)[C@H]1O[C@@H]1O[C@H](C)[C@@H](O)[C@H](O)[C@H]1O [TRICOLORIN J]	> 256	> 256	> 256	–	–
C/C=C(\C)C(=O)O[C@H]1[C@H](O)[C@@H](O)[C@H](O[C@@H]2[C@H]3OC(=O)CCCCCCCCC[C@H](CCCCC)O[C@@H]4O[C@H](C)[C@@H](O)[C@H](O)[C@H]4O[C@@H]4O[C@H](COC(=O)[C@@H](C)[C@H](C)O)[C@@H](O)[C@H](O)[C@H]4O[C@H](O[C@H]2C)[C@@H]3OC(=O)C(C)C)O[C@@H]1C [ORIZABIN XIII]	8 (≈ 7.22 µM)	8 (≈ 7.22 µM)	32 (≈ 28.9 µM)	–	–
C/C=C(\C)C(=O)O[C@H]1[C@H](O)[C@@H](O)[C@H](O[C@@H]2[C@H]3OC(=O)CCCCCCCCC[C@H](CCCCC)O[C@@H]4O[C@H](C)[C@@H](O)[C@H](O)[C@H]4O[C@@H]4O[C@H](COC(=O)[C@@H](C)CC)[C@@H](O)[C@H](O)[C@H]4O[C@H](O[C@H]2C)[C@@H]3OC(=O)[C@H](C)[C@@H](C)O)O[C@@H]1C [ORIZABIN XIV]	8 (≈ 7.13 µM)	16 (≈ 14.3 µM)	64 (≈ 57.1 µM)	–	–
CCCCC[C@H]1CCCCCCCCCC(=O)O[C@@H]2[C@@H](O[C@@H]3O[C@H](C)[C@@H](OC(=O)[C@@H](C)CC)[C@H](O)[C@H]3O)[C@H](C)O[C@@H](O[C@H]3[C@H](O[C@H]4[C@H](O1)O[C@H](C)[C@@H](O)[C@@H]4O)O[C@H](COC(=O)[C@@H](C)[C@H](C)O)[C@@H](O)[C@@H]3O)[C@@H]2OC(=O)[C@@H](C)CC [ORIZABIN XXI]	16 (≈ 14.2 µM)	8 (≈ 7.12 µM)	64 (≈ 57 µM)	–	–
CCCCC[C@H]1CCCCCCCCCC(=O)O[C@@H]2[C@@H](O[C@@H]3O[C@H](C)[C@@H](OC(=O)[C@@H](C)CC)[C@H](O)[C@H]3O)[C@H](C)O[C@@H](O[C@H]3[C@H](O[C@H]4[C@H](O1)O[C@H](C)[C@@H](O)[C@@H]4O)O[C@H](COC(=O)[C@@H](C)CC)[C@@H](O)[C@@H]3O)[C@@H]2OC(=O)[C@H](C)[C@@H](C)O [ORIZABIN XVIII]	64 (≈ 57 µM)	32 (≈ 28.5 µM)	64 (≈ 57 µM)	–	–
C/C=C(\C)C(=O)O[C@H]1[C@H](O)[C@@H](O)[C@H](O[C@@H]2[C@H]3OC(=O)CCCCCCCCC[C@H](CCCCC)O[C@@H]4O[C@H](C)[C@@H](O)[C@H](O)[C@H]4O[C@@H]4O[C@H](COC(=O)[C@H](C)[C@@H](C)O)[C@@H](O)[C@H](O)[C@H]4O[C@H](O[C@H]2C)[C@@H]3OC(=O)[C@@H](C)CC)O[C@@H]1C [ORIZABIN XVI]	8 (≈ 7.13 µM)	8 (≈ 7.13 µM)	128 (≈ 114 µM)	–	–
C/C=C(\C)C(=O)O[C@H]1[C@H](O)[C@@H](O)[C@H](O[C@@H]2[C@H]3OC(=O)CCCCCCCCC[C@H](CCCCC)O[C@@H]4O[C@H](C)[C@@H](O)[C@H](O)[C@H]4O[C@@H]4O[C@H](CO)[C@@H](OC(=O)[C@H](C)[C@@H](C)O)[C@H](O)[C@H]4O[C@H](O[C@H]2C)[C@@H]3OC(=O)[C@@H](C)CC)O[C@@H]1C [ORIZABIN IX]	256 (≈ 228 µM)	> 512	> 512	–	–
